In one test the test system is BLM. The test is described as follows: Migrastatic activity against human BLM cells assessed as decrease in cell migration at 10 uM incubated for 24 hrs by spheroid invasion assay. The test is classed as functional, cell-based. Summed up: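 BLM spheroids formed over 2 days, embedded singly in 1.5 mg mL⁻¹ rat-tail type I collagen (1× DMEM, 1% FBS), polymerized at 37 °C, overlaid with medium; 10 μM treatment. Imaged at 0 and 24 h; invasiveness as spheroid area increase. Three independent experiments, ≥8 spheroids each; one-way ANOVA.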

Test [1] deals with HT-1080. Briefly: Inhibition of actin in human HT-1080 cells assessed as effect on actin cytoskeleton at 10 uM incubated for 2 mins by fluorescence microscopic analysis. The test is classed as cell-based. Summed up:
(§1)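 HT1080 cells on glass-bottom plates stained with SPY650-FastAct; untreated cells imaged every 20 s for 15 min, then compound (10 or 50 μM) added to same well and recorded 15 min at 20 s/frame by fluorescence time-lapse; actin cytoskeleton and morphology assessed from video.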

Test [2] can be described thus: Inhibition of actin (unknown origin) polymerization at 10 uM by spectrophotometer analysis. Particulars: Homo sapiens. Summed up:
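Pyrene-labelled actin (0.4 mg mL⁻¹) in G-buffer with compound at 10 μM or DMSO control; polymerization started with 10× actin polymerization buffer. Fluorescence (ex 360 nm, em 420 nm) followed over time until plateau.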

Test [3] concerns HT-1080. Briefly: Inhibition of actin in human HT-1080 cells assessed as effect on actin cytoskeleton at 10 uM incubated for 5 mins by fluorescence microscopic analysis. Type of test: cell-based. Summed up:
as §1

The test system of test [4] is HT-1080. The test is described as follows: Effect on cell morphology in human HT-1080 cells at 50 uM incubated for 5 mins by fluorescence microscopic analysis. The test is classed as functional, cell-based. In short, it runs like this: as §1

Structures are written as SMILES. The source made the active and inactive calls. The rule behind the calls is not given here.

Regarding `C=C1[C@@H](C)[C@H]2[C@H](Cc3ccccc3)NC(=O)[C@]23OC(=O)/C=C/[C@H](O)CCC[C@@H](C)C/C=C/[C@H]3[C@@H]1O`, in the test with BLM, the result was inactive. Moreover, in the test with HT-1080 [1], the inhibition result is “Active”.
In the case of `C=C1[C@@H](C)[C@H]2[C@H](Cc3ccccc3)NC(=O)[C@@]2(C(=O)OC)[C@@H](CCOCCc2ccccc2)[C@@H]1O`, the result in the test on BLM and in the test on HT-1080 [4] was Active. Besides, the inhibition entry (in test [2]; with HT-1080 [3]) was “Active” in each case. Also, the inhibition entry in the test on HT-1080 [1] is “inactive”.
For `COC(=O)[C@@]12C(=O)N[C@@H](Cc3ccccc3)[C@@H]1[C@H](C)[C@@](C)(Cl)[C@H](O)[C@@H]2CCOCCc1ccccc1`, the inhibition entry in test [2] is “Active”.
`C=C1[C@@H](C)[C@H]2[C@H](Cc3ccccc3)NC(=O)[C@]23[C@H](OC(C)=O)/C=C/[C@@](C)(O)C(=O)[C@@H](C)C/C=C/[C@H]3[C@@H]1O`: the outcome in the test with BLM was inactive. In the test on HT-1080 [1], the inhibition entry is “Active”.
As to `CC1=C[C@H](CCOCCc2ccccc2)[C@]2(CO)C(=O)N[C@@H](Cc3ccccc3)[C@@H]2[C@@H]1C`, the outcome in the test with BLM was Active. Moreover, the inhibition result in test [2] is “Active”.
With `COC(=O)[C@@]12C(=O)N[C@@H](Cc3ccccc3)[C@@H]1[C@H](C)C(C)=C[C@@H]2CCCOCc1ccccc1`, the result in the test on BLM was Active. Moreover, the inhibition result in test [2] was “Active”.

(Values after ChEMBL document CHEMBL5357040, “Synthesis and migrastatic activity of cytochalasin analogues lacking a macrocyclic moiety” (RSC Med Chem, 2024).)
